Results from ChEMBL document CHEMBL2157880, “Synthesis, antimycobacterial and antibacterial activity of ciprofloxacin derivatives containing a N-substituted benzyl moiety” (2012).
Values after ≈ are worked out from the molar mass of the structure shown.

Experiments:
Format in all cases: functional
[1] = system: Mycobacterium tuberculosis; experiment: Antimycobacterial activity against Mycobacterium tuberculosis H37Rv ATCC 27294 by microplate alamar blue assay
Outline: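 Microplate Alamar Blue fluorescence assay on strain H37Rv ATCC 27294. MIC was the lowest concentration cutting fluorescence by ≥90% against the mean of replicate bacterium-only controls.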

Staphylococcus aureus [2] = experiment: Antibacterial activity against Staphylococcus aureus ATCC 2592 after 18 to 24 hrs by NCCLS method
Outline: (§1)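 Standard NCCLS (M100-S11) MIC testing against Gram-positive and Gram-negative strains. Plates were incubated at 35 °C for 18–24 h. The MIC was read as the lowest concentration giving complete inhibition of visible bacterial growth.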

Staphylococcus aureus [3] = experiment: Antibacterial activity against methicillin-sensitive Staphylococcus aureus 10-11 after 18 to 24 hrs by NCCLS method; outline: as §1
Staphylococcus aureus [4] = experiment: Antibacterial activity against methicillin-sensitive Staphylococcus aureus 10-13 after 18 to 24 hrs by NCCLS method; outline: as §1
Staphylococcus aureus [5] = experiment: Antibacterial activity against methicillin-sensitive Staphylococcus aureus 10-14 after 18 to 24 hrs by NCCLS method; outline: as §1
Staphylococcus aureus [6] = experiment: Antibacterial activity against methicillin-resistant Staphylococcus aureus 10-11 after 18 to 24 hrs by NCCLS method
Outline: (§2)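 Incubated at 35 °C for 18–24 h under NCCLS (M100-S11) standards. MIC was read as the lowest concentration giving complete inhibition of visible bacterial growth.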

Staphylococcus aureus [7] = experiment: Antibacterial activity against methicillin-resistant Staphylococcus aureus 10-13 after 18 to 24 hrs by NCCLS method; outline: as §2
Staphylococcus aureus [8] = experiment: Antibacterial activity against methicillin-resistant Staphylococcus aureus 10-15 after 18 to 24 hrs by NCCLS method; outline: as §2
[9] = system: Staphylococcus epidermidis; experiment: Antibacterial activity against methicillin-sensitive Staphylococcus epidermidis 10-11 after 18 to 24 hrs by NCCLS method; outline: as §1
[10] = system: Staphylococcus epidermidis; experiment: Antibacterial activity against methicillin-sensitive Staphylococcus epidermidis 10-15 after 18 to 24 hrs by NCCLS method; outline: as §2
[11] = system: Staphylococcus epidermidis; experiment: Antibacterial activity against methicillin-resistant Staphylococcus epidermidis 10-10 after 18 to 24 hrs by NCCLS method; outline: as §2
[12] = system: Staphylococcus epidermidis; experiment: Antibacterial activity against methicillin-resistant Staphylococcus epidermidis 10-13 after 18 to 24 hrs by NCCLS method; outline: as §2
Enterococcus faecalis [13] = experiment: Antibacterial activity against Enterococcus faecalis 10-5 after 18 to 24 hrs by NCCLS method; outline: as §1
Enterococcus faecalis [14] = experiment: Antibacterial activity against Enterococcus faecalis 10-6 after 18 to 24 hrs by NCCLS method; outline: as §1
Enterococcus faecalis [15] = experiment: Antibacterial activity against Enterococcus faecalis 10-7 after 18 to 24 hrs by NCCLS method; outline: as §1
Enterococcus faecium [16] = experiment: Antibacterial activity against Enterococcus faecium 10-6 after 18 to 24 hrs by NCCLS method; outline: as §1
Enterococcus faecium [17] = experiment: Antibacterial activity against Enterococcus faecium 10-9 after 18 to 24 hrs by NCCLS method; outline: as §1
Streptococcus pneumoniae [18] = experiment: Antibacterial activity against Streptococcus pneumoniae 10-1 after 18 to 24 hrs by NCCLS method; outline: as §1
Streptococcus pneumoniae [19] = experiment: Antibacterial activity against Streptococcus pneumoniae 10-6 after 18 to 24 hrs by NCCLS method; outline: as §1
Escherichia coli [20] = experiment: Antibacterial activity against Escherichia coli ATCC 25922 after 18 to 24 hrs by NCCLS method; outline: as §1
Escherichia coli [21] = experiment: Antibacterial activity against Escherichia coli 10-1 after 18 to 24 hrs by NCCLS method; outline: as §1
Escherichia coli [22] = experiment: Antibacterial activity against Escherichia coli 10-2 after 18 to 24 hrs by NCCLS method; outline: as §1
Escherichia coli [23] = experiment: Antibacterial activity against Escherichia coli 10-3 after 18 to 24 hrs by NCCLS method; outline: as §1
Escherichia coli [24] = experiment: Antibacterial activity against extended spectrum beta-lactamases producing Escherichia coli 10-2 after 18 to 24 hrs by NCCLS method; outline: as §1
Escherichia coli [25] = experiment: Antibacterial activity against extended spectrum beta-lactamases producing Escherichia coli 10-3 after 18 to 24 hrs by NCCLS method; outline: as §1
Escherichia coli [26] = experiment: Antibacterial activity against extended spectrum beta-lactamases producing Escherichia coli 10-4 after 18 to 24 hrs by NCCLS method; outline: as §1
Klebsiella pneumoniae [27] = experiment: Antibacterial activity against Klebsiella pneumoniae 10-2 after 18 to 24 hrs by NCCLS method; outline: as §1
Klebsiella pneumoniae [28] = experiment: Antibacterial activity against Klebsiella pneumoniae 10-3 after 18 to 24 hrs by NCCLS method; outline: as §1
Klebsiella pneumoniae [29] = experiment: Antibacterial activity against Klebsiella pneumoniae 10-4 after 18 to 24 hrs by NCCLS method; outline: as §1
Klebsiella pneumoniae [30] = experiment: Antibacterial activity against extended spectrum beta-lactamases producing Klebsiella pneumoniae 10-1 after 18 to 24 hrs by NCCLS method; outline: as §1
Klebsiella pneumoniae [31] = experiment: Antibacterial activity against extended spectrum beta-lactamases producing Klebsiella pneumoniae 10-2 after 18 to 24 hrs by NCCLS method; outline: as §1
Klebsiella pneumoniae [32] = experiment: Antibacterial activity against extended spectrum beta-lactamases producing Klebsiella pneumoniae 10-3 after 18 to 24 hrs by NCCLS method; outline: as §1
Pseudomonas aeruginosa [33] = experiment: Antibacterial activity against Pseudomonas aeruginosa 10-5 after 18 to 24 hrs by NCCLS method; outline: as §1
Pseudomonas aeruginosa [34] = experiment: Antibacterial activity against Pseudomonas aeruginosa 10-9 after 18 to 24 hrs by NCCLS method; outline: as §1
Pseudomonas aeruginosa [35] = experiment: Antibacterial activity against Pseudomonas aeruginosa 10-12 after 18 to 24 hrs by NCCLS method; outline: as §1
Pseudomonas aeruginosa [36] = experiment: Antibacterial activity against Pseudomonas aeruginosa 10-15 after 18 to 24 hrs by NCCLS method; outline: as §1
Pseudomonas aeruginosa [37] = experiment: Antibacterial activity against Pseudomonas aeruginosa 10-18 after 18 to 24 hrs by NCCLS method; outline: as §1
Pseudomonas aeruginosa [38] = experiment: Antibacterial activity against Pseudomonas aeruginosa 10-20 after 18 to 24 hrs by NCCLS method; outline: as §1

SMILES	MIC [1]	MIC (Staphylococcus aureus [2])	MIC (Staphylococcus aureus [3])	MIC (Staphylococcus aureus [4])	MIC (Staphylococcus aureus [5])	MIC (Staphylococcus aureus [6])	MIC (Staphylococcus aureus [7])	MIC (Staphylococcus aureus [8])	MIC [9]	MIC [10]	MIC [11]	MIC [12]	MIC (Enterococcus faecalis [13])	MIC (Enterococcus faecalis [14])	MIC (Enterococcus faecalis [15])	MIC (Enterococcus faecium [16])	MIC (Enterococcus faecium [17])	MIC (Streptococcus pneumoniae [18])	MIC (Streptococcus pneumoniae [19])	MIC (Escherichia coli [20])	other results
COc1cc(CN2CCN(c3cc4c(cc3F)c(=O)c(C(=O)O)cn4C3CC3)CC2)cc(OC)c1	2 µg/mL (≈ 4.15 µM)	1 µg/mL (≈ 2.08 µM)	1 µg/mL (≈ 2.08 µM)	0.5 µg/mL (≈ 1.04 µM)	1 µg/mL (≈ 2.08 µM)	128 µg/mL (≈ 266 µM)	> 128 µg/mL	64 µg/mL (≈ 133 µM)	4 µg/mL (≈ 8.31 µM)	128 µg/mL (≈ 266 µM)	> 128 µg/mL	128 µg/mL (≈ 266 µM)	128 µg/mL (≈ 266 µM)	> 128 µg/mL	> 128 µg/mL	16 µg/mL (≈ 33.2 µM)	> 128 µg/mL	8 µg/mL (≈ 16.6 µM)	> 128 µg/mL	1 µg/mL (≈ 2.08 µM)	MIC (Escherichia coli [21]): > 128 µg/mL; MIC (Escherichia coli [22]): > 128 µg/mL; MIC (Escherichia coli [23]): > 128 µg/mL; MIC (Escherichia coli [24]): > 128 µg/mL; MIC (Escherichia coli [25]): > 128 µg/mL; MIC (Escherichia coli [26]): > 128 µg/mL; MIC (Klebsiella pneumoniae [27]): > 128 µg/mL; MIC (Klebsiella pneumoniae [28]): 64 µg/mL (≈ 133 µM); MIC (Klebsiella pneumoniae [29]): > 128 µg/mL; MIC (Klebsiella pneumoniae [30]): > 128 µg/mL; MIC (Klebsiella pneumoniae [31]): > 128 µg/mL; MIC (Klebsiella pneumoniae [32]): > 128 µg/mL; MIC (Pseudomonas aeruginosa [33]): 64 µg/mL (≈ 133 µM); MIC (Pseudomonas aeruginosa [34]): 128 µg/mL (≈ 266 µM); MIC (Pseudomonas aeruginosa [35]): 64 µg/mL (≈ 133 µM); MIC (Pseudomonas aeruginosa [36]): 64 µg/mL (≈ 133 µM); MIC (Pseudomonas aeruginosa [37]): 128 µg/mL (≈ 266 µM); MIC (Pseudomonas aeruginosa [38]): 64 µg/mL (≈ 133 µM)
COc1cc(CN2CCN(c3cc4c(cc3F)c(=O)c(C(=O)O)cn4C3CC3)CC2)cc(OC)c1OC	32 µg/mL (≈ 62.6 µM)	0.25 µg/mL (≈ 0.489 µM)	0.25 µg/mL (≈ 0.489 µM)	0.5 µg/mL (≈ 0.977 µM)	0.25 µg/mL (≈ 0.489 µM)	64 µg/mL (≈ 125 µM)	128 µg/mL (≈ 250 µM)	32 µg/mL (≈ 62.6 µM)	0.5 µg/mL (≈ 0.977 µM)	32 µg/mL (≈ 62.6 µM)	32 µg/mL (≈ 62.6 µM)	32 µg/mL (≈ 62.6 µM)	8 µg/mL (≈ 15.6 µM)	64 µg/mL (≈ 125 µM)	64 µg/mL (≈ 125 µM)	4 µg/mL (≈ 7.82 µM)	32 µg/mL (≈ 62.6 µM)	4 µg/mL (≈ 7.82 µM)	64 µg/mL (≈ 125 µM)	1 µg/mL (≈ 1.95 µM)	MIC (Escherichia coli [21]): > 128 µg/mL; MIC (Escherichia coli [22]): 32 µg/mL (≈ 62.6 µM); MIC (Escherichia coli [23]): > 128 µg/mL; MIC (Escherichia coli [24]): > 128 µg/mL; MIC (Escherichia coli [25]): > 128 µg/mL; MIC (Escherichia coli [26]): > 128 µg/mL; MIC (Klebsiella pneumoniae [27]): > 128 µg/mL; MIC (Klebsiella pneumoniae [28]): 32 µg/mL (≈ 62.6 µM); MIC (Klebsiella pneumoniae [29]): > 128 µg/mL; MIC (Klebsiella pneumoniae [30]): > 128 µg/mL; MIC (Klebsiella pneumoniae [31]): > 128 µg/mL; MIC (Klebsiella pneumoniae [32]): > 128 µg/mL; MIC (Pseudomonas aeruginosa [33]): 32 µg/mL (≈ 62.6 µM); MIC (Pseudomonas aeruginosa [34]): 32 µg/mL (≈ 62.6 µM); MIC (Pseudomonas aeruginosa [35]): 32 µg/mL (≈ 62.6 µM); MIC (Pseudomonas aeruginosa [36]): 64 µg/mL (≈ 125 µM); MIC (Pseudomonas aeruginosa [37]): 128 µg/mL (≈ 250 µM); MIC (Pseudomonas aeruginosa [38]): 64 µg/mL (≈ 125 µM)
